According to publication PMC4063182 (Journal of the American Chemical Society, 2014):
Positions count from the first letter of the chain named. Like-named read-outs stand apart in the source and are kept apart here. Blank lines part the entries; values can stand above or below the molecule they belong to.

Tests used:
ferric WT DHP B [1] = target: T1, ferric WT DHP B (Amphitrite ornata, UniProt Q9NAV7); assay: H2O2-dependent oxidation of haloindoles monitored by HPLC; format: biochemical; settings: for conversion (%): 5 min
T1 sequence (Q9NAV7 1-138): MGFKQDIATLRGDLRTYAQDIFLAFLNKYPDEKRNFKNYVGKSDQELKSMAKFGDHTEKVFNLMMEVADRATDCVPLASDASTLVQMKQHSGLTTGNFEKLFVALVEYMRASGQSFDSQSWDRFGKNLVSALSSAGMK
Outline: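 Triplicate reactions at 25 °C in 5% MeOH/100 mM KPi, pH 7, unless pH varied. Ferric DHP B (10 μM final) was premixed with substrate (500 μM final), and reactions were started with H2O2 (500 μM). Additives: 10% v/v DMSO, 500 μM mannitol, SOD, or buffer containing 500 mM sodium formate. Reactions were quenched with excess catalase after 5 min and diluted 10-fold. C18 reverse-phase HPLC used photodiode-array detection, with conversion from standard calibration curves.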

ferric DHP B = target: T2, ferric DHP B (Amphitrite ornata, UniProt Q9NAV7); assay: Reactivity studies of 5-Br-3-oxindole by UV-vis; format: biochemical
T2 sequence (Q9NAV7 1-138): T1 sequence (Q9NAV7 1-138)
Outline: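 5-Br-3-acetoxyindole (250 μM) was incubated <1 min with or without 10 μM ferric wild-type DHP B in 5% MeOH/100 mM KPi, pH 7, in a quartz cuvette. Porcine liver esterase (45 U) started the reaction, and UV-vis spectra were taken over time, aerobically or anaerobically (argon-degassed solutions, glovebox, sealed cuvette). Indigo product was quantified at 659 nm using ε = 22 140 M–1 cm–1.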

DHP A Ferric = assay: H2O2-dependent oxidation of haloindoles monitored by HPLC, isoenzyme A; format: biochemical, Amphitrite ornata; settings: DHP A Ferric 10 μM; [haloindole] = [H2O2] = 500 μM; pH 7, 25 °C, 5 min
Outline: (§1)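 Triplicate reactions at 25 °C, pH 7, in 5% MeOH/100 mM KPi. Enzyme (10 μM final; ferric isoenzyme A or oxyferrous DHP B) was premixed with haloindole (500 μM), and reactions were started with 500 μM H2O2. After 5 min, reactions were quenched with excess catalase and diluted 10-fold in buffer. Analysis was by C18 reverse-phase HPLC (water/TFA to MeCN gradient) with diode-array detection, quantified against standard calibration curves.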

ferric WT DHP B [2] = target: T1, ferric WT DHP B; settings: cited from earlier work
ferric WT DHP B [3] = target: T1, ferric WT DHP B; assay: 5-haloindole binding studies
[4] = target: horse heart myoglobin (hhMb) (Equus caballus, UniProt P68082); assay: H2O2-dependent oxidation of 5-Br-indole monitored by HPLC, myoglobin; format: biochemical; settings: hhMb 10 μM; [haloindole] = [H2O2] = 500 μM; pH 7, 25 °C, 5 min; n.d. = none detected
DHP B Oxyferrous = target: T3, DHP B Oxyferrous (Amphitrite ornata, UniProt Q9NAV7); assay: H2O2-dependent oxidation of haloindoles monitored by HPLC, oxyferrous enzyme; format: biochemical; settings: DHP B Oxyferrous 10 μM; [haloindole] = [H2O2] = 500 μM; pH 7, 25 °C, 5 min
T3 sequence (Q9NAV7 1-138): T1 sequence (Q9NAV7 1-138)
Outline: as §1

WT DHP B Compound ES = target: T4, WT DHP B Compound ES (Amphitrite ornata, UniProt Q9NAV7); assay: Double-mixing stopped-flow UV-vis, preformed Compound ES; format: biochemical
T4 sequence (Q9NAV7 1-138): T1 sequence (Q9NAV7 1-138)
Outline: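 Double-mixing rapid-scan stopped-flow UV-vis at 20 °C in 5% MeOH/100 mM KPi, pH 7. Ferric wild-type DHP B (10 μM) was mixed with 10 equiv H2O2 and aged 350 ms to accumulate Compound ES. It was then mixed with 10, 25 or 50 equiv 5-Br-indole, and 800 scans were taken over 83 s. Spectra were fitted to component time courses.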

[5] = target: T5, horseradish peroxidase (HRP) (Armoracia rusticana, UniProt P00433); assay: H2O2-dependent oxidation of 5-Br-indole monitored by HPLC, HRP; format: biochemical; settings: HRP 10 μM; [haloindole] = [H2O2] = 500 μM; pH 7, 25 °C, 5 min; n.d. = none detected
T5 sequence (P00433 31-338 limits assumed): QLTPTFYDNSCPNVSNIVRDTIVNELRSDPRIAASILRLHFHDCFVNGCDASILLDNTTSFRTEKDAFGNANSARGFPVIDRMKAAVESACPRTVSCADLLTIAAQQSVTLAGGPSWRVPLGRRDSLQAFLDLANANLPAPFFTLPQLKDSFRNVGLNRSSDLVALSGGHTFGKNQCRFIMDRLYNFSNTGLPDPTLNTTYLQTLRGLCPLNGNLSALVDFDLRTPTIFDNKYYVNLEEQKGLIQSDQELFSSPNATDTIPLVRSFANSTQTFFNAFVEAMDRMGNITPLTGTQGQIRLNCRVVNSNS

[6] = target: T6, DHP B(Y28F/Y38F) Compound I (Amphitrite ornata, UniProt Q9NAV7, Y29F/Y39F); assay: Double-mixing stopped-flow UV-vis, preformed Compound I; format: biochemical
T6 sequence (Q9NAV7 1-138 Y29F/Y39F): T1 sequence (Q9NAV7 1-138) with Y29F, Y39F

oxyferrous DHP B = target: T7, oxyferrous DHP B (Amphitrite ornata, UniProt Q9NAV7); assay: Stopped-flow UV-vis with oxyferrous DHP B / Compound II; format: biochemical; settings: preincubated with 2.5 equiv 5-Br-indole, 5 equiv H2O2, pH 7
T7 sequence (Q9NAV7 1-138): T1 sequence (Q9NAV7 1-138)
Outline: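 Single-mixing rapid-scan stopped-flow at 20 °C in 5% MeOH/100 mM KPi, pH 7.0. Oxyferrous DHP B (10 μM) was preincubated with 2.5 equiv 5-Br-indole, then rapidly mixed with 5 equiv H2O2. 800 spectra were collected over 83 s. Spectra were fitted to component species to obtain relative concentration time courses.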

[7] = DHP B Ferric, anaerobic, [haloindole] = [H2O2] = 500 μM, pH 7, 25 °C
[8] = 10 equiv 5-Br-indole, 10 equiv H2O2, pH 7
[9] = read-out: apparent dissociation constant (Kd), 10 μM ferric WT DHP B, 100 mM KPi pH 7, 10% MeOH

horse heart myoglobin (hhMb), sequence (P68082 whole entry): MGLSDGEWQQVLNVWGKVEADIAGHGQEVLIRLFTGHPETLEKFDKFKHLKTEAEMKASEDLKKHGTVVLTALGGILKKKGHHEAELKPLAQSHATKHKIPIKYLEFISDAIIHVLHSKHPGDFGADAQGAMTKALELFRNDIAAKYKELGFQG

- product distribution of 5-Br-indole reaction (HPLC) (ferric WT DHP B [1]; 5-Br-indole 500 μM, DHP B 10 μM, H2O2 500 μM, pH 7, 1a determined from mass balance): ~2%
- 5,5′-Br2-indigo formation aerobic versus anaerobic (ferric DHP B; DHP present): ~4 fold
- 5,5′-Br2-indigo formed in the presence of DHP versus the absence of enzyme (ferric DHP B; aerobic, after 5 min): 45 fold
- 5,5′-Br2-indigo concentration formed from 5-Br-3-oxindole (ferric DHP B; anaerobic, 10 μM DHP, after 10 min): ~8 µM
SMILES: O=C1/C(=C2\Nc3ccc(Br)cc3C2=O)Nc2ccc(Br)cc21 [5,5′-Br2-indigo, (E)-5,5′-dibromo-[2,2′-biindolinylidene]-3,3′-dione]

- conversion (%) (DHP A Ferric): 15.7 (±0.7) %
- conversion (%) (ferric WT DHP B [1]; [7]): 40.1 (±0.9) %
SMILES: Brc1cccc2[nH]ccc12 [4-Br-indole]

- reactivity lower than 5-Br-indole (ferric WT DHP B [1]; ferric WT DHP B, pH 7): 2 fold
SMILES: c1ccc2[nH]ccc2c1 [indole]

SMILES: Oc1ccc(Br)cc1 [4-bromophenol, reference compound]
- attenuation in reactivity of 5-Br-indole (ferric WT DHP B [1]; in the presence of 500 μM 4-bromophenol): 2 fold
- Kd (ferric WT DHP B [2]): ~1.2 mM

- conversion (%) (DHP A Ferric): 20.3 (±1.7) %
- Kd (ferric WT DHP B [3]): 150 ± 10 µM
- conversion (%) [4]: no reactivity
- conversion (%) (DHP B Oxyferrous): 44.9 (±4.8) %
- conversion (%) (ferric WT DHP B [1]; DHP B Ferric + 500 μM 4-BP, pH 7, 25 °C): 23.2 (±5.1) %
- conversion (%) (ferric WT DHP B [1]; DHP B Ferric + 500 μM mannitol, pH 7, 25 °C): 46.2 (±1.6) %
- conversion (%) (ferric WT DHP B [1]; DHP B Ferric + 500 mM formate, pH 7, 25 °C): 45.8 (±1.1) %
- conversion (%) (ferric WT DHP B [1]; DHP B Ferric + 10% DMSO, pH 7, 25 °C): 45.0 (±4.4) %
- conversion (%) (ferric WT DHP B [1]; DHP B Ferric + SOD ∼2 U/μL, pH 7, 25 °C): 46.1 (±0.7) %
- conversion (%) (ferric WT DHP B [1]; [7]): 53.3 (±0.3) %
- conversion (%) (ferric WT DHP B [1]; DHP B Ferric, pH 5, 25 °C): 63.4 (±0.1) %
- conversion (%) (ferric WT DHP B [1]; DHP B Ferric, pH 6, 25 °C): 54.7 (±1.9) %
- conversion (%) (ferric WT DHP B [1]; DHP B Ferric, pH 8, 25 °C): 34.4 (±2.4) %
- kobs, formation of mixture of oxyferrous and ferric DHP B at longer observation times (WT DHP B Compound ES; [8]): (1.39 ± 0.08) × 10^–2 s^–1
- kobs, reduction of preformed Compound ES to ferric DHP B (WT DHP B Compound ES; [8]): (2.54 ± 0.05) × 10^5 M^–1 s^–1
- time for reduction of Compound ES (within mixing time) (WT DHP B Compound ES; ≥25 equiv 5-Br-indole): < 2.5 ms
- conversion (%) [5]: no reactivity
- time to conversion to oxyferrous DHP B(Y28F/Y38F) ([6]; 10 equiv 5-Br-indole): 697 s
- time to conversion to oxyferrous DHP B(Y28F/Y38F) ([6]; 50 equiv 5-Br-indole): 120 s
- kobs, conversion of oxyferrous DHP B to Compound II (oxyferrous DHP B): (3.30 ± 0.01) × 10^–2 s^–1
SMILES: Brc1ccc2[nH]ccc2c1 [5-Br-indole]

- Kd (ferric WT DHP B [3]; [9]): 317 ± 23 µM
SMILES: Clc1ccc2[nH]ccc2c1 [5-Cl-indole]

- changes in the optical difference spectra upon binding (ferric WT DHP B [3]; even at the highest concentrations tested (up to 100 equiv)): No significant changes
SMILES: Fc1ccc2[nH]ccc2c1 [5-F-indole]

- Kd (ferric WT DHP B [3]; [9]): 62 ± 10 µM
SMILES: Ic1ccc2[nH]ccc2c1 [5-I-indole]
